Experiments:
[1] = Drug level in Colony-bred Chinese Bama minipig liver microsomes treated with 100 uM cinobufagin at 37 degC after 30 mins by UFLC-ESI-MS analysis in presence of NADPH-generating system; type: ADME, Sus scrofa; details: pig, 0.5 h
Method in brief: (§1)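 Liver microsomes (0.3 mg protein/ml) incubated with 100 µM substrate at 37°C for 30 min, in 100 mM potassium phosphate pH 7.4 with NADPH-generating system (1 mM NADP+, 10 mM glucose 6-phosphate, 1 unit/ml G6PDH, 4 mM MgCl2). Acetonitrile ≤1% final. Stopped with ice-cold acetonitrile and centrifuged. Metabolites identified by UFLC-ESI-MS and quantified by UFLC-DAD at 294 nm against authentic standard curves.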

Cytochrome P450 2C9 = Cytochrome P450 2C9 (Homo sapiens, UniProt P11712); experiment: Drug level in human recombinant CYP2C9 expressed in insect cells coexpressing NADPH-P450 reductase measured per pmol of enzyme treated with 50 uM cinobufagin at 37 degC after 30 mins by UFLC-DAD-ESI-MS analysis; details: 0.5 h
Cytochrome P450 2D6 = Cytochrome P450 2D6 (Homo sapiens, UniProt P10635); experiment: Drug level in human recombinant CYP2D6 expressed in insect cells coexpressing NADPH-P450 reductase measured per pmol of enzyme treated with 50 uM cinobufagin at 37 degC after 30 mins by UFLC-DAD-ESI-MS analysis; details: 0.5 h
Cytochrome P450 1A2 = biological target: T1, Cytochrome P450 1A2 (Homo sapiens, UniProt P05177); experiment: Drug level in human recombinant CYP1A2 expressed in insect cells coexpressing NADPH-P450 reductase measured per pmol of enzyme treated with 50 uM cinobufagin at 37 degC after 30 mins by UFLC-DAD-ESI-MS analysis; details: 0.5 h
T1 sequence (P05177 whole entry): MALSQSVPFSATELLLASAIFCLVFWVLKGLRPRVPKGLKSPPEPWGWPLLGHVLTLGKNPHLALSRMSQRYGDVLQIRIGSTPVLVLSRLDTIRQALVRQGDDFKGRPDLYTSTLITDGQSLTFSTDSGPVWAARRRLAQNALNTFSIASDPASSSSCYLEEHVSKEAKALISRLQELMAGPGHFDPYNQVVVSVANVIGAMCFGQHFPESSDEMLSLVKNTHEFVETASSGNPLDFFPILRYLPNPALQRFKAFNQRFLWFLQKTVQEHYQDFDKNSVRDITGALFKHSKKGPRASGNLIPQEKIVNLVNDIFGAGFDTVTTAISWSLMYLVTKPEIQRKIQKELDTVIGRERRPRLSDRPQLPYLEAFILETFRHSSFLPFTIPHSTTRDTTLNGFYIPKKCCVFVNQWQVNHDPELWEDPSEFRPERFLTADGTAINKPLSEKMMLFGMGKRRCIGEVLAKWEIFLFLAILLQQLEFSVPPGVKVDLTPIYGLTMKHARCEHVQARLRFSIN

Cytochrome P450 2C8 = biological target: T2, Cytochrome P450 2C8 (Homo sapiens, UniProt P10632); experiment: Drug level in human recombinant CYP2C8 expressed in insect cells coexpressing NADPH-P450 reductase measured per pmol of enzyme treated with 50 uM cinobufagin at 37 degC after 30 mins by UFLC-DAD-ESI-MS analysis; details: 0.5 h
T2 sequence (P10632 whole entry): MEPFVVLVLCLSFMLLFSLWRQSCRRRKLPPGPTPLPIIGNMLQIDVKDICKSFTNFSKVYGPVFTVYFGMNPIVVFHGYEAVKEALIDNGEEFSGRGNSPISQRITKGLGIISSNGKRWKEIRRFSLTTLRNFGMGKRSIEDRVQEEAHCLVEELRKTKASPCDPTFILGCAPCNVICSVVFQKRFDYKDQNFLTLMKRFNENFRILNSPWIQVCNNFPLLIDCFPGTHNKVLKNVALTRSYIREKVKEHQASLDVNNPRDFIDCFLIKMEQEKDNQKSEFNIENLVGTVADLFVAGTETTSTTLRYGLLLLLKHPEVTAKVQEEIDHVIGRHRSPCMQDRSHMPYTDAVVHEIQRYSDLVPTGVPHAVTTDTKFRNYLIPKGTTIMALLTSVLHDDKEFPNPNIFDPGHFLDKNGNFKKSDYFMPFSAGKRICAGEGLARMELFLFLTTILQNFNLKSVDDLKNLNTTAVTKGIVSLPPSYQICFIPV

Cytochrome P450 2C19 = Cytochrome P450 2C19 (Homo sapiens, UniProt P33261); experiment: Drug level in human recombinant CYP2C19 expressed in insect cells coexpressing NADPH-P450 reductase measured per pmol of enzyme treated with 100 uM cinobufagin at 37 degC after 30 mins by UFLC-DAD-ESI-MS analysis; type: ADME; details: 0.5 h
Cytochrome P450 2A6 = biological target: T3, Cytochrome P450 2A6 (Homo sapiens, UniProt P11509); experiment: Drug level in human recombinant CYP2A6 expressed in insect cells coexpressing NADPH-P450 reductase measured per pmol of enzyme treated with 50 uM cinobufagin at 37 degC after 30 mins by UFLC-DAD-ESI-MS analysis; details: 0.5 h
T3 sequence (P11509 whole entry): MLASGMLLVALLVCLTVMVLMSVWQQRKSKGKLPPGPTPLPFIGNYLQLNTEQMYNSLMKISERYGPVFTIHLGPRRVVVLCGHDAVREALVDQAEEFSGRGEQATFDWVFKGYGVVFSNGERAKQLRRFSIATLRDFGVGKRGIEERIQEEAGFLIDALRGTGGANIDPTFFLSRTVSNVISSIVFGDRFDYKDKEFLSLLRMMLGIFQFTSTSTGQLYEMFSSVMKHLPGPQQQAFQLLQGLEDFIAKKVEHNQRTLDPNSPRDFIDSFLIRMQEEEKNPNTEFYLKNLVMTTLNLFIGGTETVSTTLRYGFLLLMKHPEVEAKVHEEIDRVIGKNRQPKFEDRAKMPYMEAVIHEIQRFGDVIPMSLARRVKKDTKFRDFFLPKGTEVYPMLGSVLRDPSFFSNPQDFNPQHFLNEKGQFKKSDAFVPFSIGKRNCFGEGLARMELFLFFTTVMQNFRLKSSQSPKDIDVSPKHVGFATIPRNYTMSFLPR

Liver microsome = experiment: Drug level in beagle dog liver microsomes treated with 100 uM cinobufagin at 37 degC after 30 mins by UFLC-ESI-MS analysis in presence of NADPH-generating system; type: ADME, Canis lupus familiaris; details: 0.5 h; method in brief: as §1
[2] = Cytotoxicity against human Bel7402 cells assessed as againsthibition of cell growth after 72 hrs; type: cell-based; details: Bel-7402, 72 h
Method in brief: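 Bel-7402 hepatoma cells grown in RPMI 1640 with 10% FBS and 1% penicillin/streptomycin, trypsinised, seeded and exposed to serial dilutions for 72 h at 37°C.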

Cytochrome P450 2C19, sequence (P33261 whole entry): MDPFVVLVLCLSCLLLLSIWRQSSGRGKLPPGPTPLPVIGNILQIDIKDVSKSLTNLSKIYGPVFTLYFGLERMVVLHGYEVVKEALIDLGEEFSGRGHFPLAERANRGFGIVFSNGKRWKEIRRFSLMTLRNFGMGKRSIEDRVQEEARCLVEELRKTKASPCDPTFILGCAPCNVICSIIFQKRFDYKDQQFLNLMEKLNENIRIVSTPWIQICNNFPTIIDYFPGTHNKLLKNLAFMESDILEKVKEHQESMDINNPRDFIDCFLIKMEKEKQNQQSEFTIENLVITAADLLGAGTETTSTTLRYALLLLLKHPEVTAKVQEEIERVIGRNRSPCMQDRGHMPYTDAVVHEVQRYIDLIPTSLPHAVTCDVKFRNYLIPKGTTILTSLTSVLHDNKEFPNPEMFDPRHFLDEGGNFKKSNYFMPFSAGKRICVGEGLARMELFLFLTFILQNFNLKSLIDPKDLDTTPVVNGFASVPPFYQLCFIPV
Cytochrome P450 2C9, sequence (P11712 whole entry): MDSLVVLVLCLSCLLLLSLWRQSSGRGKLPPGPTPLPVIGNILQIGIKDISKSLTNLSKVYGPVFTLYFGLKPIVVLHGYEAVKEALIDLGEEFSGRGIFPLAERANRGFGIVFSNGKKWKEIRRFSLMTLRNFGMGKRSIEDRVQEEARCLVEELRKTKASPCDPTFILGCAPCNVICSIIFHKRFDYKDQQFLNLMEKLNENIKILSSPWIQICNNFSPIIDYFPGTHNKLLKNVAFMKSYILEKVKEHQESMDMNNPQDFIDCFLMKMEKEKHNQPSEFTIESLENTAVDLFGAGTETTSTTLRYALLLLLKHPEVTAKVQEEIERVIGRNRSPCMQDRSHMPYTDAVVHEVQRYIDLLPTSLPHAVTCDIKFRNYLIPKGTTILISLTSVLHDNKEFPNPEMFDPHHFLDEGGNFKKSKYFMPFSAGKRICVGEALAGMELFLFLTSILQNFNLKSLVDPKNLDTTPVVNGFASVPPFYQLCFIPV
Cytochrome P450 2D6, sequence (P10635 whole entry): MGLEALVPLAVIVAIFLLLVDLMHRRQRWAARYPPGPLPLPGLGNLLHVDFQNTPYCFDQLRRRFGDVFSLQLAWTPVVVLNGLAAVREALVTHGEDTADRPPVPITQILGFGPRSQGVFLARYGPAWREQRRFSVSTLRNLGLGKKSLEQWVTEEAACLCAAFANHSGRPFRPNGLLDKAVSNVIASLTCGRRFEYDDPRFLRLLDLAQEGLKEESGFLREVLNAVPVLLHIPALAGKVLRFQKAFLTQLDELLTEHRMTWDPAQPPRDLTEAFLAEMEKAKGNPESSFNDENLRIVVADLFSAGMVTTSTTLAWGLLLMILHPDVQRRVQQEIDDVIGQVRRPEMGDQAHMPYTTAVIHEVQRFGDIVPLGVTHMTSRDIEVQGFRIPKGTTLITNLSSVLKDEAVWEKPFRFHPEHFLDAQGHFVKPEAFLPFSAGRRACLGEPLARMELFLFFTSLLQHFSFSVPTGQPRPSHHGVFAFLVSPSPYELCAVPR

Structure (SMILES)	Drug metabolism [1]	Drug metabolism (Cytochrome P450 2C9)	Drug metabolism (Cytochrome P450 2D6)	Drug metabolism (Cytochrome P450 1A2)	Drug metabolism (Cytochrome P450 2C8)	Drug metabolism (Cytochrome P450 2C19)	Drug metabolism (Cytochrome P450 2A6)	Drug metabolism (Liver microsome)	IC50 [2]
CC(=O)O[C@H]1[C@H]2O[C@]23[C@@H]2CC[C@@H]4C[C@@H](O)C[C@H](O)[C@]4(C)[C@H]2CC[C@]3(C)[C@H]1c1ccc(=O)oc1	metabolite_detected	< 0.01 pmol/min	< 0.01 pmol/min	< 0.01 pmol/min	< 0.01 pmol/min	< 0.01 pmol/min	< 0.01 pmol/min	metabolite_detected	0.37 µM
CC(=O)O[C@H]1[C@H]2O[C@]23[C@@H]2CC[C@@H]4C[C@@H](O)CC[C@]4(C)[C@H]2CC[C@]3(C)[C@H]1c1ccc(=O)oc1 [CINOBUFAGIN]									0.049 µM
CC(=O)O[C@H]1[C@H]2O[C@]23[C@@H]2CC[C@]4(O)C[C@@H](O)CC[C@]4(C)[C@H]2CC[C@]3(C)[C@H]1c1ccc(=O)oc1 [CINOBUFOTALIN]	metabolite_detected	< 0.01 pmol/min	< 0.01 pmol/min	< 0.01 pmol/min	< 0.01 pmol/min	< 0.01 pmol/min	< 0.01 pmol/min	metabolite_detected	8.62 µM

Reference: ChEMBL document CHEMBL3526081 (Drug Metab Dispos, 2011)
